Sampled rows, rich in hits. Any-hit rate of the full collection: about 2.9%.
TRPC6 inh = mouse TRPC6 channel inhibitors, primary screen, cell-based, HEK293, membrane potential dye; Short transient receptor potential channel 6 (Mus musculus), Q61143; 1.1% of 310,000 active; B-score at 10 µM; ACh-evoked depolarization; stronger effect = lower value; AID 2553, 2010;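 active = B-score under library mean minus 3 SD, initial fluorescence not abnormally high, positive integrated signal ratio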;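 also: B-score derived from integrated fluorescence ratio over the kinetic read; more negative B-score means stronger inhibition of depolarization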
Kir21 inh = inhibitors of mouse Kir2.1 inward-rectifier potassium channel; Inward rectifier potassium channel 2 (Mus musculus), P35561; HEK293-Kir2.1, FluxOR thallium flux fluorescence; stronger effect = lower value; B-score at 10 µM; 0.85% of 310,000 active; AID 1672, 2009;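 active = fluorescence ratio B-score at or below minus 3 SD of library scores, with starting-brightness B-score within 2 SD, cut at about -4.2 in these data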;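 also: channel flux triggered by added potassium and thallium sulfate stimulus; B-score of peak minus minimum fluorescence over baseline after thallium stimulus; more negative B-score means stronger Kir2.1 block with less thallium influx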
TRPC4 agonist = activators of mouse TRPC4 channel, primary screen, Fluo4 calcium, HEK293 TRPC4beta/mu-opioid cells. Short transient receptor potential channel 4 (Mus musculus), Q9QUQ5. Fluo4 calcium fluorescence; stronger effect = higher value. B-score at 10 µM. 0.49% of 310,000 active. AID 2237, 2010;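 active = B-score above 5 SD of library B-scores, and initial fluorescence ratio not above library mean plus 5 SD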;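 also: positive B-score marks a calcium rise read as TRPC4 activation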
Target sequence (Q9QUQ5 whole entry, looked up): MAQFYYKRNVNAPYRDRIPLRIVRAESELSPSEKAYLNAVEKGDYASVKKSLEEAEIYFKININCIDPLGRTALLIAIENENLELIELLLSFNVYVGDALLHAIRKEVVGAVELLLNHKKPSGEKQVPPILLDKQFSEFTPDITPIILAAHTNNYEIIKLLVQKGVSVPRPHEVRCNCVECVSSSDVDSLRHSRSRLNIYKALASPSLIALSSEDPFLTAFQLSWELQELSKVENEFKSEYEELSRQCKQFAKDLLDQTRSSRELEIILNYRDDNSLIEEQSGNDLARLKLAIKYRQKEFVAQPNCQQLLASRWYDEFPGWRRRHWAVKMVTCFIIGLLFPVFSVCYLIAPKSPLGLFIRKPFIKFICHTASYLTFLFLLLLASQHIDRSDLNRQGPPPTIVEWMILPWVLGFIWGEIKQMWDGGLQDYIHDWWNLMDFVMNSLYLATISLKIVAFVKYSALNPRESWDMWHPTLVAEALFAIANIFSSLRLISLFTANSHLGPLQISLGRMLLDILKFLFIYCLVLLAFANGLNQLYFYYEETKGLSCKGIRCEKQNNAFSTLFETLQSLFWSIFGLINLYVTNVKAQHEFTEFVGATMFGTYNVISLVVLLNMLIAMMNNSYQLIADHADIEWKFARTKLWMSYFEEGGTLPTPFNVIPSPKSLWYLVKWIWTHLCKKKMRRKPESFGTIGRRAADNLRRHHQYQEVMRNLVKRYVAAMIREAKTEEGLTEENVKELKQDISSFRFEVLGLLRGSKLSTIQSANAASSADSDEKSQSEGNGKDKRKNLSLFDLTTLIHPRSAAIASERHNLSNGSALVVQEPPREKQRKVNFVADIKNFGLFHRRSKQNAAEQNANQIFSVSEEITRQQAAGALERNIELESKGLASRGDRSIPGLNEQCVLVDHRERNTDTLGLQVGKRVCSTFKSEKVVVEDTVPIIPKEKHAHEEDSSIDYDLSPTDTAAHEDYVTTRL
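Material: HEK293 stable line with TRPC4beta plus mu-opioid receptor; technique: Fluo4 calcium-sensitive dye fluorescence, kinetic, 1 Hz baseline; timing: Fluo4 dye loading 45 min at room temperature, 110 s recording; controls: assay buffer as low control, maximal DAMGO as high control; read-out: integrated baseline-normalised fluorescence ratio, converted to per-well B score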
TRPC4 inh = inhibitors of mouse TRPC4 channel, primary screen, Fluo4 calcium, HEK293 TRPC4beta/mu-opioid cells; Short transient receptor potential channel 4 (Mus musculus), Q9QUQ5; DAMGO-evoked Fluo4 calcium flux; stronger effect = lower value; B-score at 10 µM; 0.39% of 300,000 active;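 active = B-score over 3 SD under the library average, no early fluorescence shift, positive overall ratio signal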
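System: stable TRPC4beta/mu-opioid receptor HEK293 cells; Dosing: single-point compound dosing; Measured by: Fluo4 Ca2+ flux fluorescence; Read-out basis: per-well B score of integrated baseline-normalized Fluo4 ratio.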
TRPC6 activator = mouse TRPC6 channel activators, primary screen, cell-based, HEK293, membrane potential dye. Short transient receptor potential channel 6 (Mus musculus), Q61143. HEK293-TRPC6 membrane potential dye fluorescence; stronger effect = higher value. AID 2550, 2010. 0.13% of 310,000 active. B-score at 10 µM;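 active = B-score of the integrated fluorescence ratio above library mean plus 3 SD, and starting fluorescence ratio within library mean plus 5 SD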;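 also: higher score means more depolarization so channel activation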
TRPC4 potent = positive allosteric modulators of TRPC4, primary screen, cell-based, mouse TRPC4beta, HEK293 mu-opioid, Fluo-4 calcium. DAMGO EC20, Fluo-4 Ca2+ flux; stronger effect = higher value. B-score at 10 µM. 0.42% of 310,000 active;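 active = B-score of calcium response area above 5 SD of library B-scores, with initial fluorescence ratio within 5 SD of library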
Numbers stand for hits; – = inactive.

SMILES	TRPC6 inh	Kir21 inh	TRPC4 agonist	TRPC4 inh	TRPC6 activator	TRPC4 potent
CCC(=O)c1ccc(N2CCN(C(=O)c3ccccc3Br)CC2)c(F)c1	–	–	–	–	–	28
CCN(C(=O)COC(=O)CCS(=O)(=O)c1ccc(C)cc1)C1CCS(=O)(=O)C1 (configuration not stated)	–	–	–	–	–	–
COc1cc(CCC(=O)NCc2ccc(Cl)cc2)cc(OC)c1OC	–	–	–	–	–	–
Cc1ccc(C(=O)N2CCN(c3ccc([N+](=O)[O-])cc3-n3cccc3)CC2)cc1	–	–	–	–	–	–
Cc1cc(S(=O)(=O)Nc2ccc3cn[nH]c3c2)c(C)cc1Cl	–	-5.19	–	–	–	–
CCOc1ccccc1NC(=O)c1ccccc1-c1ccccc1	–	-4.85	–	–	–	–
COc1ccc2nc(SCCN(C)C)[nH]c2c1	–	–	113	–	–	–
CCCN1C(=O)/C(=C/c2ccc(OCC(=O)OCC)cc2)NC1=S	–	–	–	–	–	–
O=S(=O)(c1ccc(Cl)cc1)N1CCCC1c1nc2ccccc2s1 (configuration not stated)	–	-4.7	–	–	–	–
CC1(c2ccccc2)NC(=O)N(CC(=O)N2CCN(S(=O)(=O)c3cccc([N+](=O)[O-])c3)CC2)C1=O (configuration not stated)	–	–	–	–	–	–
O=c1[nH]c(NCCO)nnc1Cc1ccccc1	–	–	–	–	–	–
O=C(O)C1C2C=CC(C2)C1C(=O)N1CCN(C/C=C/c2ccccc2)CC1 (configuration not stated)	–	–	84	–	–	–
CCCCCCCNC(=O)C1(CC2CC(c3cccc(Br)c3)=NO2)CCNCC1 (configuration not stated)	–	-11	–	–	–	–
CN1CCN(c2ccc(CNS(=O)(=O)c3ccsc3)cc2)CC1	–	–	–	–	–	22
O=C(N/N=C/c1ccccn1)c1[nH]c2ccc([N+](=O)[O-])cc2c1-c1ccccc1	–	–	–	-6	–	–
Cc1cc(C(=O)c2ccc(C(C)(C)C)cc2)c(NC(=O)CCl)s1	–	–	–	–	–	–
CCCn1c(-c2ccc(F)cc2)n[nH]c1=S	–	–	–	–	–	–
COc1ccc(OC)c2[nH]c(=O)c(CCNC(=O)c3cccs3)cc12	–	–	–	–	–	–
CC(C)C[C@H](NC(=O)N1CCn2c1nc1ccccc12)C(=O)NCc1ccc2c(c1)OCO2	–	–	–	–	–	–
CCOC(=O)C1CCN(Cc2cccc(OCc3ccccc3)c2)CC1	–	-7.87	–	–	–	–
O=C(Cc1cn(Cc2cccc(Cl)c2)c2ccccc12)N1CCCC1	–	-5.2	–	–	–	16
O=C(CSc1ccc(F)cc1)Nc1ccccc1N1CCOCC1	–	-13.5	–	–	–	–
CCOc1ccc(NC(=O)COc2ccc(C(=O)NC(C)c3ccc(S(N)(=O)=O)cc3)cc2OC)cc1 (configuration not stated)	–	–	–	–	–	–
Cc1ccc(-n2cc(CNCCc3ncc(C)[nH]3)c(-c3ccc(F)cc3)n2)cc1	–	–	133	–	–	–
c1ccc2cc(CNCc3cccc4ccccc34)ccc2c1	–	–	–	–	–	–
SMILES	TRPC6 inh	Kir21 inh	TRPC4 agonist	TRPC4 inh	TRPC6 activator	TRPC4 potent
CN(C)CCN(C(=O)c1ccc(S(=O)(=O)N2CCc3ccccc32)cc1)c1nc2ccc(F)cc2s1	–	–	–	–	–	–
Clc1ccc(Cl)c(OCCCCNCc2ccccc2)c1	–	-12	–	–	–	–
COc1ccc(CCNC(=O)COC(=O)C23CC4CC(CC(C4)C2)C3)cc1	–	-7.3	–	–	–	–
CCOC(=O)c1oc2ccccc2c1NC(=O)CN1CCN(C)CC1	–	–	–	–	–	–
COc1ccc(NC(=O)CSc2c3c(nc4ccccc24)CCC3)c(OC)c1	–	-10	–	–	–	–
O=C(NCCc1ccc(Cl)cc1)C1CCC(=O)N1Cc1ccc(F)cc1 (configuration not stated)	–	–	–	–	–	–
CCC(=O)c1ccccc1OCCCN1CCC(Cc2ccccc2)CC1	-6.5	-5.4	–	–	–	–
